For assay [1], the target named is T1, Adenosine receptor A3 (Homo sapiens) (UniProt P0DMS8).
T1 sequence (whole entry): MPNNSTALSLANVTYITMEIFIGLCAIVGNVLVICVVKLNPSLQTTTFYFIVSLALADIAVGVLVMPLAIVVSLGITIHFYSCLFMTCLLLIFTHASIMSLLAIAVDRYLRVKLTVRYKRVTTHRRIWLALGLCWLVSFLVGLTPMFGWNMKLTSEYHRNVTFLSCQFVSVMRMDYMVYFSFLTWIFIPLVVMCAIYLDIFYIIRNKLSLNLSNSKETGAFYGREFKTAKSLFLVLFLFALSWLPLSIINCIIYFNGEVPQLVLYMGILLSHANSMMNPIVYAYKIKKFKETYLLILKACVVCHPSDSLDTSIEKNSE
Description: Irreversible inhibition of […]-AB-MECA binding to human adenosine A3 receptor at 10 nM. The method, boiled down: (§1)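 Membranes from CHO cells stably expressing human A3 receptor, preincubated 1 h at room temperature with compound (DMSO ≤1%), then washed 9 times by centrifugation/resuspension in 50 mM Tris, 10 mM Mg2+, 1 mM EDTA pH 7.4 with 0.02% CHAPS; adenosine deaminase 3 units/mL throughout.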

Assay [2] addresses T1, Adenosine receptor A3 (Homo sapiens). Description: Irreversible inhibition of […]-AB-MECA binding to human adenosine A3 receptor at 1 nM. The method, boiled down: as §1
For assay [3] the target is unchanged. Nature of the assay: Irreversible inhibition of […]-AB-MECA binding to human adenosine A3 receptor at 100 nM. The method, boiled down:
as §1

Usually inhibition stands for the share of the control response that was lost under treatment. With `CCCCn1cc2c(nc(NC(=O)Nc3ccc(S(=O)(=O)F)cc3)n3nc(-c4ccco4)nc23)n1`, the inhibition turned out to be 40% in assay [1], 31% in assay [2] and 73% in assay [3].

On to `Cn1cc2c(nc(NC(=O)Nc3ccc(N(CCCl)CCCl)cc3)n3nc(-c4ccco4)nc23)n1`, for which the values for the inhibition in assay [1], in assay [2] and in assay [3] were 11%, 0% and 22%, respectively.

Turning to `CCn1cc2c(nc(NC(=O)Nc3ccc(S(=O)(=O)F)cc3)n3nc(-c4ccco4)nc23)n1`, the inhibition turned out to be 30% in assay [1], 4.1% in assay [2] and 65% in assay [3].

`CCCn1cc2c(nc(NC(=O)Nc3ccc(N(CCCl)CCCl)cc3)n3nc(-c4ccco4)nc23)n1`: the results for the inhibition in assay [1], in assay [2] and in assay [3] were 11%, 7.8% and 16%, respectively.

With `CCCCn1cc2c(nc(NC(=O)Nc3ccc(N(CCCl)CCCl)cc3)n3nc(-c4ccco4)nc23)n1`, the inhibition in assay [1] stood at 7%; in assay [2], 0%; in assay [3], 9%.

In the case of `CCn1cc2c(nc(NC(=O)Nc3ccc(N(CCCl)CCCl)cc3)n3nc(-c4ccco4)nc23)n1`, the inhibition in assay [1] was 0%; in assay [2], 0%; in assay [3] it was 18%.

Take `CCCn1cc2c(nc(NC(=O)Nc3ccc(S(=O)(=O)F)cc3)n3nc(-c4ccco4)nc23)n1`: the inhibition in assay [1] stood at 70%; in assay [2], 47%; in assay [3], 79%.

The record behind these values is ChEMBL document CHEMBL1134562, “Fluorosulfonyl- and bis-(beta-chloroethyl)amino-phenylamino functionalized pyrazolo[4,3-e]1,2,4-triazolo[1,5-c]pyrimidine derivatives: irreversible antagonists at the human A3 adenosine receptor and molecular modeling studies” (J Med Chem, 2001).
